# This is a sample that favours compounds with a hit; in the whole collection about 2.7% have one here.
# IMP-1 inhibitor: inhibitors of Pseudomonas aeruginosa IMP-1 metallo-beta-lactamase | purified IMP-1, nitrocefin hydrolysis, epi-absorbance fluorescence | inhibition, % at 5.6 µM | 0.45% of 290,000 active;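 active means inhibition above the mean plus 3 SD of all compounds in the same screening run, cut at about 4.5% in these data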;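 further: 0% = IMP-1 with DMSO and 100% = DMSO wells lacking enzyme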
#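 Test system: recombinant IMP-1 enzyme, purified / Medium: HEPES buffer pH 7.1 with ZnSO4 and Brij 35 / Doses: single dose, 5.6 µM / Times: 25 °C, 15 min preincubation, 25 min reaction / Detection: Epi-absorbance via hydrolysed-nitrocefin quenching of white-plate fluorescence, 480/530 nm, EDTA stop / Evaluation: percent inhibition from optical density relative to buffer-blank wells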
# M18AAP inhibitor: blocks P. falciparum M18 aspartyl aminopeptidase. recombinant PfM18AAP, H-Glu-NHMec fluorogenic cleavage. inhibition, % at 7.35 µM. 1.2% of 290,000 active. AID 1822;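 active means inhibition above the campaign mean inhibition over all tested compounds plus 3 SD, cut at about 28% in these data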;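 further: 0% = plate median of test compound wells and 100% = 2 mM ZnCl2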
# VIM-2 inhibitor: blocks Pseudomonas aeruginosa VIM-2 metallo-beta-lactamase; purified VIM-2, nitrocefin hydrolysis, epi-absorbance fluorescence; inhibition, % at 5.6 µM; 0.89% of 290,000 active; AID 1527;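 active means inhibition above the mean of all tested compounds plus 3 SD, cutoff set per screening run, cut at about 7.5% in these data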;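 further: red hydrolysis product quenches plate fluorescence so inhibitors raise well fluorescence; 0% = enzyme with DMSO and 100% = DMSO without enzyme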
# Fh CTSL1 inh: counter-screen for PFM18AAP inhibitors: inhibitors of F. hepatica cathepsin L1; recombinant F. hepatica cathepsin L1, Z-Leu-Arg-MCA fluorescence; inhibition, % at 5.96 µM; 0.49% of 300,000 active; AID 1906;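 active means inhibition above the mean of all tested compounds plus 3 SD, set per screening campaign, cut at about 17% in these data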;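 further: 0% = plate median of test compound wells and 100% = 1 µM Z-Phe-Ala-diazomethylketone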
# Numbers without * were called inactive; x = no result shown.
SMILES,IMP-1 inhibitor,M18AAP inhibitor,VIM-2 inhibitor,Fh CTSL1 inh
C/C(=N\OCC(=O)NC12CC3CC(CC(C3)C1)C2)c1cc2ccccc2o1,0.2,8.4,-1.6,-1.9
CCCOc1ccc(-c2nc(=S)[nH][nH]2)cc1,35.3*,-27.0,6.3,-4.6
CC1CC(C)CN(S(=O)(=O)c2ccc(NC(=S)NC(=O)c3ccccc3)cc2)C1 (stereo not given),0.1,0.5,-3.9,18.9*
COC(=O)C1CSc2[nH]c(=O)sc2C1c1ccccc1 (stereo not given),-1.1,0.1,-0.7,-1.4
Cc1c(CC(=O)O)c(=O)oc2cc3occ(-c4ccccc4)c3cc12,-0.2,-0.5,-4.6,1.9
N#CC(C#N)=C1NC2(CCCC2)Cc2ccccc21,-1.9,1.8,2.1,-4.2
Cc1ccc2c(CC(=O)Nc3ccc(N4CCN(C)CC4)cc3C)coc2c1,7.0*,-1.0,-2.9,-1.9
Cc1c(Cc2ccccc2)c(=O)oc2c(C)c(OC(C)C(=O)N[C@@H](Cc3ccccc3)C(=O)O)ccc12 (stereo not given in full),-4.2,-1.1,-2.6,2.1
O=C(O)c1ccccc1C(=O)c1ccc2c(c1)N(Cc1ccc(Cl)c(Cl)c1)C(=O)CO2,-3.0,7.6,-2.1,0.4
O=C(O)C(Cc1ccccc1)N1C(=O)c2cccc3cccc(c23)C1=O (stereo not given),-3.0,-2.5,9.4*,-0.8
COC(=O)C[C@H]1c2cc(F)cc(F)c2S(=O)(=O)N1C1CCN(Cc2ccccc2)CC1,x,x,x,0.2
Cc1ccc(Nc2cc(C)nc(-c3ccccc3O)n2)cc1,-5.9,-10.6,-7.6,4.5
Cc1cc(NC(=O)CN2CCN(S(=O)(=O)c3ccc(Cl)cc3)CC2)no1,-7.2,-6.6,-4.6,10.2
O=C(N/N=C/C=C/c1ccccc1)NC1CCCCC1,-2.7,8.6,-1.4,0.1
N#CC1=C2SCN(Cc3ccco3)CN2C(=O)CC1c1cccc2ccccc12 (stereo not given),-3.0,29.8*,1.6,-1.9
O=C(NCc1ccco1)/C(=C/c1ccco1)NC(=O)c1ccc(Br)o1,-2.2,-1.2,-3.0,16.9*
CC(=O)Nc1ccc2cc3ccc(NC(C)=O)cc3nc2c1,3.0,14.0,8.4*,-0.5
CCN(C(=O)CN1CCN(c2ccccc2F)CC1)c1c(N)n(Cc2ccccc2)c(=O)[nH]c1=O,-0.1,-5.8,1.2,-2.5
CCC(C)Nc1nc(-c2ccccn2)nc2ccccc12 (stereo not given),3.4,0.8,8.2*,4.2
COc1ccc(NC(=O)C(=O)NCCN2CCN(C(=O)c3ccco3)CC2)cc1,-1.9,-8.2,-0.4,-3.6
CCOC(=O)c1sc(S(C)(=O)=O)c2c1CCc1conc1-2,-2.2,-6.7,-0.5,42.3*
O=C(CNC(=O)C1CCCCC1)OCC(=O)c1ccc(Cl)s1,-1.6,1.4,-0.5,18.2*
CCCOC(=O)c1cc(=O)[nH]c2ccccc12,4.5*,-1.2,0.1,5.3
Cc1ccc2[nH]c(=O)c(CN(Cc3ccccc3)C(=S)NCCCN(C)C)cc2c1,-0.3,-4.7,0.2,1.6
O=C(N/N=C\C=C\c1ccc(Br)cc1)c1ccc2c(c1)OCO2,24.7*,0.2,0.3,-1.2
SMILES,IMP-1 inhibitor,M18AAP inhibitor,VIM-2 inhibitor,Fh CTSL1 inh
COc1ccc(C(=O)c2no[n+]([O-])c2C(=O)c2ccc(OC)cc2)cc1,-3.7,-0.6,-1.6,18.2*
Cc1ccc(Oc2ncccc2/C=N/OCc2ccc(Cl)c(Cl)c2)cc1,4.7*,4.8,-0.4,0.0
COc1ccccc1-n1cnnc1SCC(=O)Nc1cccc(S(N)(=O)=O)c1,-4.7,3.5,0.1,4.1
CN(CCOc1ccccc1)C(=O)C1CCC(=O)N(CCCN2CCCC2=O)C1 (stereo not given),-4.3,-4.6,-2.1,-3.2
COc1cc(CNCc2ccncc2)cc(OC)c1OC,6.1*,3.2,1.4,-3.3
COc1ccc(NC(=O)c2oc3ccccc3c2NC(=O)C2CC2)cc1OC,0.0,7.9,9.0*,0.6
O=C(COC(=O)c1cccnc1Nc1cccc(C(F)(F)F)c1)NC1CCS(=O)(=O)C1 (stereo not given),-2.6,0.5,-1.4,1.1
COC(=O)c1ccc(-c2sc3nc(N4CCOCC4)c4c(c3c2N)CC(C)(C)OC4)o1,-3.7,-1.3,-2.9,-1.1
COc1ccc(-c2csc(=Nc3ccccc3)n2CCO)cc1,-2.5,30.4*,-1.0,-1.1
O=C(Oc1oc(-c2ccco2)nc1C=Nc1ccccc1)c1ccco1,-2.3,0.2,-2.8,19.8*
O=C(NCc1ccco1)/C(=C/C=C/c1ccccc1)NC(=O)c1ccco1,-2.6,7.4,-1.9,27.0*
Cc1ccc(C(=O)Nc2ccc(C(=O)N/N=C/c3ccccn3)cc2)cc1,-1.5,9.4,-4.4,18.8*
Cc1oc(-c2cccc(Cl)c2)nc1CS(=O)(=O)CC(=O)NCCN1CCOCC1,-3.0,-4.6,-2.4,-1.8
Cc1c(OC(C)C(=O)N[C@H](C(=O)O)c2ccccc2)ccc2c3c(c(=O)oc12)CCCC3 (stereo not given in full),-4.5,-10.2,7.8*,5.6
CCCc1cc(NCCCN2CCOCC2)n2c(nc3ccccc32)c1C#N,-0.3,0.2,8.0*,2.8
O=C(Nc1ccc2nc(-c3cccs3)[nH]c2c1)c1ccco1,-2.7,-10.3,0.5,0.7
Cc1cccc(C(=O)N/C(=C\c2ccco2)C(=O)N2CCCC2)c1,-0.7,28.7*,0.7,-1.6
Clc1ccc2c(NCc3ccccn3)ccnc2c1,-3.9,1.1,-2.6,1.3
CC(NC(=O)c1cccs1)c1ccc(Cl)cc1 (stereo not given),x,x,x,1.5
COc1ccc(-c2nc(C#N)c(N3CCN(C(=O)c4ccco4)CC3)o2)cc1OC,7.7*,-9.1,0.0,-0.6
CC(=O)OCN(C#N)c1nc(N(C)C)nc(N(C)C)n1,-3.2,0.9,-1.2,-22.7
S=c1nc(-c2ccc(Cl)cc2)[nH][nH]1,-3.6,4.8,-2.8,2.9
Cc1cccc2sc(NC(=O)c3cccc(S(=O)(=O)N4CCc5ccccc54)c3)nc12,-0.6,-3.6,0.7,2.8
CCOC(=O)c1cc(-c2ccccc2)nc2c1c(C)nn2-c1ccccn1,-7.0,-5.3,-5.5,3.2
CCCc1nc2c([nH]1)c(=O)n(C)c(=O)n2C,-2.5,-1.6,-2.4,0.0
SMILES,IMP-1 inhibitor,M18AAP inhibitor,VIM-2 inhibitor,Fh CTSL1 inh
O=C(CCCc1nc(-c2ccccc2Cl)no1)NCc1cccnc1,5.7*,0.0,-3.0,0.2
Cc1nnc2c3ccccc3c(-c3ccc(O)cc3)nn12,-3.8,0.9,10.0*,0.4
CCOc1cc(/C=N/Nc2nnc(C)n2N)ccc1O,-4.7,24.9,-2.6,3.7
O=c1[nH][nH]c(C(F)(F)F)c1/C=N/N1CCOCC1,-3.6,-6.4,-1.1,-1.0
Cc1cc(C)n(-c2cc(N3CCN(C(=O)c4ccccc4C)CC3)ccc2[N+](=O)[O-])n1,-1.9,-1.9,-0.9,6.6
CC(C)NC(=O)COc1ccccc1C#N,-0.6,-10.9,1.0,-3.8
O=C1SCCC1NS(=O)(=O)c1ccc([N+](=O)[O-])cc1 (stereo not given),-0.1,6.5,-4.6,21.2*

# Compound activity deposited in PubChem BioAssay by The Scripps Research Institute Molecular Screening Center.
